Experimental data from ChEMBL document CHEMBL4689842, “EUbOPEN Chemogenomics Library wave 1” (2021).

System: HEK-293T
Assay: Multiplex assay against HEK293T;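 as to Population Tubulin-Different-Phenotype (%): share of the cells with healthy nuclei that show this phenotype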
Format: toxicity, cell-based
Details: human
How it was run: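 Cells stained live at seeding with Hoechst33342, BioTracker Green Microtubule Cytoskeleton Dye, MitoTracker Red and Annexin V Alexa Fluor 680 were imaged on a CQ1 microscope at 37°C and 5% CO2 after compound addition. Their classification by CellPathfinder machine-learning gating ran from Hoechst high-intensity objects versus normal cells, to healthy, pyknosed or fragmented nuclei among normal cells, to mitotic or apoptotic among pyknosed cells. Tubulin, mitochondrial-mass and membrane-permeability phenotypes are per cents of healthy-nucleus cells.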

[1] = 12 h, 1 µM, compound concentration 1 uM, replicate 1
[2] = 12 h, 1 µM, compound concentration 1 uM, replicate 2
[3] = 12 h, 10 µM, compound concentration 10 uM, replicate 1
[4] = 12 h, 10 µM, compound concentration 10 uM, replicate 2
[5] = 24 h, 1 µM, compound concentration 1 uM, replicate 1
[6] = 24 h, 1 µM, compound concentration 1 uM, replicate 2
[7] = 24 h, 10 µM, compound concentration 10 uM, replicate 1
[8] = 24 h, 10 µM, compound concentration 10 uM, replicate 2
[9] = 48 h, 1 µM, compound concentration 1 uM, replicate 1
[10] = 48 h, 1 µM, compound concentration 1 uM, replicate 2
[11] = 48 h, 10 µM, compound concentration 10 uM, replicate 1
[12] = 48 h, 10 µM, compound concentration 10 uM, replicate 2

CN1CCN(CCOc2cc(OC3CCOCC3)c3c(Nc4c(Cl)ccc5c4OCO5)ncnc3c2)CC1 [SARACATINIB]
Population Apoptotic (%) [1]: 51% | Population Fragmented Nuclei (%) [1]: 11% | Population Healthy Nuclei (%) [1]: 29% | Population Hoechst High Intensity Objects (%) [1]: 15% | Population Membrane Permeable-Phenotype (%) [1]: 2% | Population Mitochondria Different-Phenotype (%) [1]: 89% | Population Mitotic Cells (%) [1]: 48% | Population Normal (%) [1]: 84% | Population Pyknosed Nuclei (%) [1]: 58% | Population Tubulin-Different-Phenotype (%) [1]: 82% | Total Cell Count [1]: 345 | Population Apoptotic (%) [2]: 22% | Population Fragmented Nuclei (%) [2]: 4% | Population Healthy Nuclei (%) [2]: 31% | Population Hoechst High Intensity Objects (%) [2]: 8% | Population Membrane Permeable-Phenotype (%) [2]: 3% | Population Mitochondria Different-Phenotype (%) [2]: 71% | Population Mitotic Cells (%) [2]: 77% | Population Normal (%) [2]: 91% | Population Pyknosed Nuclei (%) [2]: 63% | Population Tubulin-Different-Phenotype (%) [2]: 58% | Population Apoptotic (%) [3]: 72% | Population Fragmented Nuclei (%) [3]: 15% | Population Healthy Nuclei (%) [3]: 21% | Population Hoechst High Intensity Objects (%) [3]: 17% | Population Membrane Permeable-Phenotype (%) [3]: 15% | Population Mitochondria Different-Phenotype (%) [3]: 94% | Population Mitotic Cells (%) [3]: 27% | Population Normal (%) [3]: 82% | Population Pyknosed Nuclei (%) [3]: 63% | Population Tubulin-Different-Phenotype (%) [3]: 89% | Total Cell Count [3]: 223 | Population Apoptotic (%) [4]: 82% | Population Fragmented Nuclei (%) [4]: 6% | Population Healthy Nuclei (%) [4]: 22% | Population Hoechst High Intensity Objects (%) [4]: 7% | Population Membrane Permeable-Phenotype (%) [4]: 2% | Population Mitochondria Different-Phenotype (%) [4]: 100% | Population Mitotic Cells (%) [4]: 17% | Population Normal (%) [4]: 92% | Population Pyknosed Nuclei (%) [4]: 71% | Population Tubulin-Different-Phenotype (%) [4]: 100% | Total Cell Count [4]: 190 | Population Apoptotic (%) [5]: 54% | Population Fragmented Nuclei (%) [5]: 11% | Population Healthy Nuclei (%) [5]: 36% | Population Hoechst High Intensity Objects (%) [5]: 13% | Population Membrane Permeable-Phenotype (%) [5]: 3% | Population Mitochondria Different-Phenotype (%) [5]: 87% | Population Mitotic Cells (%) [5]: 45% | Population Normal (%) [5]: 86% | Population Pyknosed Nuclei (%) [5]: 52% | Population Tubulin-Different-Phenotype (%) [5]: 65% | Total Cell Count [5]: 382 | Population Apoptotic (%) [6]: 28% | Population Fragmented Nuclei (%) [6]: 4% | Population Healthy Nuclei (%) [6]: 39% | Population Hoechst High Intensity Objects (%) [6]: 5% | Population Membrane Permeable-Phenotype (%) [6]: 1% | Population Mitochondria Different-Phenotype (%) [6]: 58% | Population Mitotic Cells (%) [6]: 71% | Population Normal (%) [6]: 94% | Population Pyknosed Nuclei (%) [6]: 55% | Population Tubulin-Different-Phenotype (%) [6]: 66% | Total Cell Count [6]: 217 | Population Apoptotic (%) [7]: 80% | Population Fragmented Nuclei (%) [7]: 12% | Population Healthy Nuclei (%) [7]: 15% | Population Hoechst High Intensity Objects (%) [7]: 23% | Population Membrane Permeable-Phenotype (%) [7]: 0% | Population Mitochondria Different-Phenotype (%) [7]: 100% | Population Mitotic Cells (%) [7]: 19% | Population Normal (%) [7]: 76% | Population Pyknosed Nuclei (%) [7]: 71% | Population Tubulin-Different-Phenotype (%) [7]: 90% | Total Cell Count [7]: 248 | Population Apoptotic (%) [8]: 88% | Population Fragmented Nuclei (%) [8]: 5% | Population Healthy Nuclei (%) [8]: 25% | Population Hoechst High Intensity Objects (%) [8]: 5% | Population Membrane Permeable-Phenotype (%) [8]: 6% | Population Mitochondria Different-Phenotype (%) [8]: 95% | Population Mitotic Cells (%) [8]: 11% | Population Normal (%) [8]: 94% | Population Pyknosed Nuclei (%) [8]: 69% | Population Tubulin-Different-Phenotype (%) [8]: 85% | Total Cell Count [8]: 208 | Population Apoptotic (%) [9]: 51% | Population Fragmented Nuclei (%) [9]: 16% | Population Healthy Nuclei (%) [9]: 47% | Population Hoechst High Intensity Objects (%) [9]: 18% | Population Membrane Permeable-Phenotype (%) [9]: 2% | Population Mitochondria Different-Phenotype (%) [9]: 50% | Population Mitotic Cells (%) [9]: 48% | Population Normal (%) [9]: 81% | Population Pyknosed Nuclei (%) [9]: 36% | Population Tubulin-Different-Phenotype (%) [9]: 49% | Total Cell Count [9]: 448 | Population Apoptotic (%) [10]: 26% | Population Fragmented Nuclei (%) [10]: 4% | Population Healthy Nuclei (%) [10]: 70% | Population Hoechst High Intensity Objects (%) [10]: 5% | Population Membrane Permeable-Phenotype (%) [10]: 1% | Population Mitochondria Different-Phenotype (%) [10]: 32% | Population Mitotic Cells (%) [10]: 73% | Population Normal (%) [10]: 94% | Population Pyknosed Nuclei (%) [10]: 25% | Population Tubulin-Different-Phenotype (%) [10]: 55% | Total Cell Count [10]: 315 | Population Apoptotic (%) [11]: 73% | Population Fragmented Nuclei (%) [11]: 23% | Population Healthy Nuclei (%) [11]: 30% | Population Hoechst High Intensity Objects (%) [11]: 26% | Population Membrane Permeable-Phenotype (%) [11]: 3% | Population Mitochondria Different-Phenotype (%) [11]: 96% | Population Mitotic Cells (%) [11]: 26% | Population Normal (%) [11]: 73% | Population Pyknosed Nuclei (%) [11]: 45% | Population Tubulin-Different-Phenotype (%) [11]: 78% | Total Cell Count [11]: 230 | Population Apoptotic (%) [12]: 84% | Population Fragmented Nuclei (%) [12]: 6% | Population Healthy Nuclei (%) [12]: 41% | Population Hoechst High Intensity Objects (%) [12]: 11% | Population Membrane Permeable-Phenotype (%) [12]: 0% | Population Mitochondria Different-Phenotype (%) [12]: 98% | Population Mitotic Cells (%) [12]: 15% | Population Normal (%) [12]: 88% | Population Pyknosed Nuclei (%) [12]: 52% | Population Tubulin-Different-Phenotype (%) [12]: 71% | Total Cell Count [12]: 204
